pIC50: −log10 of the molar value. Activity calls are given as the source filed them. No cut-off for these calls is given here.
Key:
PXR (NR1I2) = molecular target: T1, PXR (NR1I2) (Homo sapiens, UniProt O75469); assay: Transactivation of PXR in human HepG2 cells relative to rifampicin; format: ADME, cell-based; details: read-out: %max
T1 sequence (O75469 whole entry): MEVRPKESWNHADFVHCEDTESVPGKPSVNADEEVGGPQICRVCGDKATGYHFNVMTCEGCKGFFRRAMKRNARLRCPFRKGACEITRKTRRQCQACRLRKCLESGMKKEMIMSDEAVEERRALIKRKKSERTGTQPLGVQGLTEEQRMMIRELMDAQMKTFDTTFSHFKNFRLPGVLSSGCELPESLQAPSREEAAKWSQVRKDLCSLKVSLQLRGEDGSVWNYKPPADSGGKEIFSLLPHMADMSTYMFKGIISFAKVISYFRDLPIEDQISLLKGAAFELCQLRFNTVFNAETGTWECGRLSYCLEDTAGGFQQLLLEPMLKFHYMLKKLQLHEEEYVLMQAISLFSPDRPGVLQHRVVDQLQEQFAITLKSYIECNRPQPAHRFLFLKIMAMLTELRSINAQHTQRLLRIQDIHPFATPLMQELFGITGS

[1] = Permeability in human Caco2 cells; format: ADME, cell-based; details: Caco-2, read-out: permeability
In short: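 Caco-2 monolayer permeability, reported as permeation coefficient in nm/s; an efflux ratio was also determined.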

[2] = Stability in mouse liver microsomes assessed as parent compound remaining after 10 mins; format: ADME, Microsome; details: read-out: Stability
In short: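 Rough stability screen: compound incubated with mouse liver microsomes for 10 min, reported as percentage of parent remaining.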

[3] = Protein binding in mouse plasma assessed as unbound fraction; format: ADME, cell-free
[4] = molecular target: T2, Nuclear receptor ROR-alpha (Homo sapiens) (UniProt P35398); assay: Inverse agonist activity at GAL4-fused RORalpha LBD (272 to 556 residues) (unknown origin) expressed in human Jurkat cells measured after 18 hrs by native IL17 promoter driven steady-glo luciferase assay; format: cell-based
T2 sequence (whole entry): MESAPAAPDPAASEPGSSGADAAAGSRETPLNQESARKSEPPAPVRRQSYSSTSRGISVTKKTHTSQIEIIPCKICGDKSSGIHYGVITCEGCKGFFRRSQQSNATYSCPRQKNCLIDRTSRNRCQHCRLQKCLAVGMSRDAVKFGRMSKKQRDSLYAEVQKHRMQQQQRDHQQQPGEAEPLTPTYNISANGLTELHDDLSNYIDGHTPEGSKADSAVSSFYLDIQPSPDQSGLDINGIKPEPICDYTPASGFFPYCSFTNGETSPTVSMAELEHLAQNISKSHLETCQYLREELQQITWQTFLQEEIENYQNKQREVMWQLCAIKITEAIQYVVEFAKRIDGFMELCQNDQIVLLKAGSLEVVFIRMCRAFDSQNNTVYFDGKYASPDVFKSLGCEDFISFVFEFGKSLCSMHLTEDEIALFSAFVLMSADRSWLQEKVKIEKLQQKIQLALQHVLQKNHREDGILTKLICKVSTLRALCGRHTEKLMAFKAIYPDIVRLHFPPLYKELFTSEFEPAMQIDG

[5] = molecular target: T2, Nuclear receptor ROR-alpha (Homo sapiens); assay: Agonist activity at GAL4-fused RORalpha LBD (272 to 556 residues) (unknown origin) expressed in human Jurkat cells measured after 18 hrs by native IL17 promoter driven steady-glo luciferase assay; format: cell-based
Cytochrome P450 1A2 = molecular target: T3, Cytochrome P450 1A2 (Homo sapiens, UniProt P05177); assay: Inhibition of CYP1A2 (unknown origin); format: ADME
T3 sequence (P05177 whole entry): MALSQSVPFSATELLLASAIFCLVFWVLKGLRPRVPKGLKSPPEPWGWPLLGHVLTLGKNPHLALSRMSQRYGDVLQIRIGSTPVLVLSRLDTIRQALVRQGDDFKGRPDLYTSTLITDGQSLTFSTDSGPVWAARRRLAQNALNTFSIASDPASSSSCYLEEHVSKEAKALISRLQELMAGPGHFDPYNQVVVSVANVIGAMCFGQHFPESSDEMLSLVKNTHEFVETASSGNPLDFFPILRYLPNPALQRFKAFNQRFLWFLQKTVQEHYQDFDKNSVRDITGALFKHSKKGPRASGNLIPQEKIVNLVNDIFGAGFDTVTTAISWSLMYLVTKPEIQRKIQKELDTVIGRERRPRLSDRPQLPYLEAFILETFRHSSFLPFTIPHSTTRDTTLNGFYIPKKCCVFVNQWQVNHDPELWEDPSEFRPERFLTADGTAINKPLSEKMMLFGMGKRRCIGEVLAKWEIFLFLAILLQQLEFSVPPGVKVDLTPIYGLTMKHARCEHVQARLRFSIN

[6] = Half life in Balb/c mouse at 2 mg/kg, iv; format: ADME, organism-based; details: in vivo
In short: (§1)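 Balb/c mice given a single intravenous dose of 2 mg/kg or an oral dose of 10 mg/kg. Plasma exposure was followed to derive Cmax, Tmax, AUC, t1/2, clearance, Vss and oral bioavailability (F).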

[7] = Clearance in Balb/c mouse at 2 mg/kg, iv; format: ADME, organism-based; details: in vivo; in short: as §1
[8] = Cmax in Balb/c mouse at 10 mg/kg, po; format: ADME, organism-based; design: dose 10 mg/kg, route oral; details: in vivo; in short: as §1
Mus musculus [9] = assay: Inhibition of IL2/IL23-induced IL17F production in C57BL/6 mouse at 5 mg/kg, po bid treated 30 mins prior to 24 hrs IL2 challenge followed by IL2/IL23 addition at 0,7 and 23 hrs measured after 7 hrs post last IL2/IL23 challenge relative to control; format: functional; details: C57BL/6, po
In short: (§2)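 Naive mice were challenged three times with IL-2 plus IL-23 (first at 0 and 7 h) and dosed orally bid at 5, 15 or 50 mg/kg. Serum cytokines were measured 7 h after the final IL-2/IL-23 administration. An anti-IL-23 antibody served as positive control.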

Mus musculus [10] = assay: Inhibition of IL2/IL23-induced IL17F production in po bid dosed C57BL/6 mouse treated 30 mins prior to 24 hrs IL2 challenge followed by IL2/IL23 addition at 0,7 and 23 hrs measured after 7 hrs post last IL2/IL23 challenge; format: functional, organism-based; in short: as §2
Mus musculus [11] = assay: Inhibition of IL2/IL23-induced IL22 production in po bid dosed C57BL/6 mouse treated 30 mins prior to 24 hrs IL2 challenge followed by IL2/IL23 addition at 0,7 and 23 hrs measured after 7 hrs post last IL2/IL23 challenge; format: functional, organism-based; in short: as §2

Emax (PXR (NR1I2)): 18%
Papp [1]: 12 ×10⁻⁶ cm/s
remaining at 10 min [2]: 86%
fraction unbound [3]: 0.105
Activity [4]: inactive
Activity [5]: inactive
pIC50 (Cytochrome P450 1A2): < 4.70
half-life [6]: 7.2 h
clearance [7]: 7.2 mL/min/kg
Cmax [8]: 6.6 µM
Structure (SMILES): O=C(O)[C@H]1CC[C@H](C(=O)N2CC[C@](c3ccc(C(F)(C(F)(F)F)C(F)(F)F)cc3)(S(=O)(=O)c3ccc(F)cc3)C2)CC1
inhibition in vivo at 5 mg/kg (Mus musculus [9]): 47%
inhibition (Mus musculus [10]): Dose-dependent effect
inhibition (Mus musculus [11]): Dose-dependent effect

From ChEMBL document CHEMBL4339200, “Structure-based Discovery of Phenyl (3-Phenylpyrrolidin-3-yl)sulfones as Selective, Orally Active RORγt Inverse Agonists” (ACS Med Chem Lett, 2019)
